From ChEMBL document CHEMBL1287703, “Essential structural features of TNF-α lectin-like domain derived peptides for activation of amiloride-sensitive sodium current in A549 cells” (J Med Chem, 2010) come the findings set out here.

SMILES strings stand for the structures. The source made the active and inactive calls. The calls are words filed in the database; no cut-off is given here. Where a SMILES comes first, the peptide text is derived from it. Bridges are numbered along the chain shown (N, C = ends).

Type in all cases: cell-based
In test [1] the test system is A549. In words: Activation of amiloride-sensitive epithelial sodium channel in human A549 cells up to 480 nM at holding potential -100 to + 100 mV by whole cell patch clamp technique. An outline of the steps:
(§1)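 A549 cells (passages 80–90) were grown in DMEM/F12 with 10% FBS and 1% penicillin-streptomycin, then whole-cell patch-clamped at 19–22°C, 24–48 h after plating. After a 5 min equilibration, Eh was stepped from −100 to +100 mV in 20 mV steps, 1 min each. A 5 min control preceded cumulative bath peptide addition (3.5–480 nM final), with amiloride added at the end. EC50 was fitted at −100 mV.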
(In general: The patch-clamp technique gives a direct electrical read-out from membranes.)

Test [2] has as its system A549. Description: Activation of tetraethylammonium-sensitive potassium channel in human A549 cells at 120 nM at holding potential -100 mV by whole cell patch clamp technique.
Test [3] relates to A549. Description: Activation of amiloride-sensitive epithelial sodium channel in human A549 cells at 120 nM at holding potential -100 to + 100 mV by whole cell patch clamp technique. In short, it runs like this:
as §1

Take `C[C@@H]1NC(=O)CNC(=O)[C@H](CCC(=O)O)NC(=O)[C@@H]2CCCN2C(=O)[C@H]([C@H](C)O)NC(=O)[C@H](CCC(=O)O)NC(=O)[C@H](CCCNC(=N)N)NC(=O)[C@H](CCC(N)=O)NC(=O)[C@@H](N)CSSC[C@@H](C(=O)O)NC(=O)CNC(=O)CNC(=O)[C@H](CCCCN)NC(=O)[C@H](C)NC(=O)[C@H](CCC(=O)O)NC1=O`: the result in the test on A549 [1] was inactive.

Regarding `C[C@@H]1NC(=O)CNC(=O)[C@H](CCC(=O)O)NC(=O)[C@@H]2CCCN2C(=O)[C@H]([C@H](C)O)NC(=O)[C@H](CCC(=O)O)NC(=O)[C@H](CCCNC(=N)N)NC(=O)[C@H](CCC(N)=O)NC(=O)CNC(=O)CCCCCCNC(=O)[C@H](Cc2ccc(O)cc2)NC(=O)[C@H](Cc2c[nH]c3ccccc23)NC(=O)[C@@H]2CCCN2C(=O)[C@H](CCCCN)NC(=O)[C@H](C)NC(=O)[C@H](CCC(=O)O)NC1=O`, the outcome in the test on A549 [1] was inactive.

Take `C[C@@H]1NC(=O)CNC(=O)[C@H](CCC(=O)O)NC(=O)[C@@H]2CCCN2C(=O)[C@H]([C@H](C)O)NC(=O)[C@H](CCC(=O)O)NC(=O)[C@H](CCCNC(=N)N)NC(=O)[C@H](CCC(N)=O)NC(=O)CNC(=O)CCCNC(=O)CNC(=O)[C@H](Cc2ccc(O)cc2)NC(=O)[C@H](Cc2c[nH]c3ccccc23)NC(=O)[C@@H]2CCCN2C(=O)[C@H](CCCCN)NC(=O)[C@H](C)NC(=O)[C@H](CCC(=O)O)NC1=O`: in the test with A549 [1], the result was inactive.

As for `C[C@@H]1NC(=O)CNC(=O)[C@H](CCC(=O)O)NC(=O)[C@@H]2CCCN2C(=O)[C@H]([C@H](C)O)NC(=O)[C@H](CCC(=O)O)NC(=O)[C@H](CCCNC(=N)N)NC(=O)[C@H](CCC(N)=O)NC(=O)CNC(=O)[C@@H](N)CSSC[C@@H](C(=O)O)NC(=O)[C@H](Cc2ccc(O)cc2)NC(=O)[C@H](Cc2c[nH]c3ccccc23)NC(=O)[C@@H]2CCCN2C(=O)[C@H](CCCCN)NC(=O)[C@H](C)NC(=O)[C@H](CCC(=O)O)NC1=O`, the Activity in the test with A549 [2] is 0.6%; in the test on A549 [3] it was 99.4%.

Take `C[C@@H]1NC(=O)CNC(=O)[C@H](C)NC(=O)[C@@H]2CCCN2C(=O)[C@H](C)NC(=O)[C@H](CCC(=O)O)NC(=O)[C@H](CCCNC(=N)N)NC(=O)[C@H](CCC(N)=O)NC(=O)CNC(=O)[C@@H](N)CSSC[C@@H](C(=O)O)NC(=O)[C@H](Cc2ccc(O)cc2)NC(=O)[C@H](Cc2c[nH]c3ccccc23)NC(=O)[C@@H]2CCCN2C(=O)[C@H](CCCCN)NC(=O)[C@H](C)NC(=O)[C@H](C)NC1=O` (H-CGQREAPAGAAAKPWYC-OH; disulfide 1-17): in the test on A549 [1], the result was inactive.

Consider `C[C@@H]1NC(=O)CNC(=O)[C@H](CCC(=O)O)NC(=O)[C@@H]2CCCN2C(=O)[C@H]([C@H](C)O)NC(=O)[C@H](CCC(=O)O)NC(=O)[C@H](CCCNC(=N)N)NC(=O)[C@H](CCC(N)=O)NC(=O)CNC(=O)CCCCCNC(=O)CNC(=O)[C@H](Cc2ccc(O)cc2)NC(=O)[C@H](Cc2c[nH]c3ccccc23)NC(=O)[C@@H]2CCCN2C(=O)[C@H](CCCCN)NC(=O)[C@H](C)NC(=O)[C@H](CCC(=O)O)NC1=O`, for which, in the test on A549 [1], the result was inactive.
